Measured values published in ChEMBL document CHEMBL1165950, “Design and synthesis of new potent anticancer pyrazoles with high FLT3 kinase inhibitory selectivity” (Bioorg Med Chem, 2010).

How the values were obtained:
Assay type in all cases: functional
HCT-15 [1] = test: Cytotoxicity against human HCT15 cells assessed as cell growth at 100 nM after 48 hrs by sulforhodamine B assay; conditions: HCT-15, 48 h, read-out: Activity
SW-620 [2] = test: Cytotoxicity against human SW620 cells assessed as cell growth at 100 nM after 48 hrs by sulforhodamine B assay; conditions: SW-620, 48 h, read-out: Activity
NCI/ADR-RES = test: Cytotoxicity against human NCI/ADR-RES cells assessed as cell growth at 100 nM after 48 hrs by sulforhodamine B assay; conditions: read-out: Activity
K562 [3] = test: Cytotoxicity against human K562 cells assessed as cell growth at 0.01 uM after 48 hrs by sulforhodamine B assay; conditions: K562, 48 h, read-out: Activity
TK-10 = test: Cytotoxicity against human TK10 cells assessed as cell growth at 100 nM after 48 hrs by sulforhodamine B assay; conditions: TK-10, 48 h, read-out: Activity
UO-31 = test: Cytotoxicity against human UO31 cells assessed as cell growth at 100 nM after 48 hrs by sulforhodamine B assay; conditions: UO-31, 48 h, read-out: Activity
UACC-257 = test: Cytotoxicity against human UACC257 cells assessed as cell growth at 10 uM; conditions: read-out: Activity
In short: (§1)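 NCI-60 screen: cells grown in RPMI 1640 with 5% FBS and 2 mM L-glutamine, plated at 5000–40,000 cells/well according to doubling time, and preincubated 24 h at 37 °C, 5% CO2. The single 10 µM dose (DMSO stock) was added, then incubated 48 h. Cells were TCA-fixed and stained with 0.4% SRB, read at 515 nm, and growth % calculated against time-zero and control plates.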

RXF 393 = test: Cytotoxicity against human RXF393 cells assessed as cell growth at 10 uM; conditions: read-out: Activity; in short: as §1
PC-3 [4] = test: Cytotoxicity against human PC3 cells assessed as cell growth at 10 uM; conditions: read-out: Activity; in short: as §1
HL-60(TB) = test: Cytotoxicity against human HL-60(TB) cells assessed as cell growth at 0.001 uM after 48 hrs by sulforhodamine B assay; conditions: HL-60, 48 h, read-out: Activity
In short: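 NCI 60-cell panel. Cells are grown in RPMI 1640 with 5% FBS and 2 mM L-glutamine, seeded at 5000–40,000 cells/well according to doubling time, and preincubated 24 h. Time-zero plates are TCA-fixed. Compound from DMSO stock is given at five 10-fold or 1/2-log concentrations for 48 h at 37 °C, 5% CO2. Suspension cells are fixed with 80% TCA (final 16%) and SRB-stained, with absorbance at 515 nm. Percent growth is derived from Tz, control and test readings.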

K562 [5] = test: Cytotoxicity against human K562 cells assessed as cell growth at 0.001 uM after 48 hrs by sulforhodamine B assay; conditions: K562, 48 h, read-out: Activity
SNB-75 = test: Cytotoxicity against human SNB75 cells assessed as cell growth at 1 uM after 48 hrs by sulforhodamine B assay; conditions: SNB-75, 48 h, read-out: Activity
[6] = Growth inhibition of human NCI60 cells at 10 uM after 48 hrs by sulforhodamine B assay relative to control; conditions: NCI60, 48 h, read-out: GI
In short: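 Single-dose NCI screen at 10 µM across the 60-line panel, 48 h exposure at 37 °C after a 24 h preincubation. Adherent cells were fixed with cold TCA and stained with 0.4% SRB, and absorbance was read at 515 nm. Inhibition % was taken as 100 minus growth %, and the mean across all lines was reported.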

NCI-H226 [7] = test: Cytotoxicity against human NCI-H226 cells assessed as cell growth at 0.001 uM after 48 hrs by sulforhodamine B assay; conditions: NCI-H226, 48 h, read-out: Activity
SK-MEL-28 = test: Cytotoxicity against human SK-MEL-28 cells assessed as cell growth at 0.01 uM after 48 hrs by sulforhodamine B assay; conditions: SK-MEL-28, 48 h, read-out: Activity
HCT-116 = test: Cytotoxicity against human HCT116 cells assessed as cell growth at 0.001 uM after 48 hrs by sulforhodamine B assay; conditions: HCT-116, 48 h, read-out: Activity
A498 [8] = test: Cytotoxicity against human A498 cells assessed as cell growth at 0.001 uM after 48 hrs by sulforhodamine B assay; conditions: A498, 48 h, read-out: Activity
In short: (§2)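 NCI-60 five-dose screen. Cells were grown in RPMI 1640 with 5% FBS and 2 mM L-glutamine, plated at 5000–40,000 cells/well and preincubated for 24 h. Time-zero plates were TCA-fixed. DMSO-solubilized drug was added at five concentrations (10-fold or ½-log serial dilutions) for 48 h at 37 °C, 5% CO2. Cells were TCA-fixed, stained with 0.4% SRB and read at 515 nm. Percent growth used time-zero, control and test absorbances.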

[9] = Growth inhibition of human […] cells after 48 hrs by sulforhodamine B assay
In short: (§3)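 NCI 60-cell screen, five-dose mode. Cells grown in RPMI 1640 with 5% FBS and 2 mM L-glutamine and plated at 5000-40,000 cells/well according to doubling time. After 24 h preincubation, a Tz plate was TCA-fixed. Five concentrations (10-fold or 1/2 log dilutions) were applied for 48 h at 37 °C. SRB staining read at 515 nm. IC50 taken from [(Ti-Tz)/(C-Tz)]×100 = 50.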

SF-295 = test: Growth inhibition of human SF295 cells after 48 hrs by sulforhodamine B assay; conditions: SF-295, 48 h; in short: as §3
SF-539 = test: Growth inhibition of human SF539 cells after 48 hrs by sulforhodamine B assay; conditions: SF-539, 48 h; in short: as §3
K562 [10] = test: Cytotoxicity against human K562 cells assessed as cell growth at 100 nM after 48 hrs by sulforhodamine B assay; conditions: K562, 48 h, read-out: Activity
SR = test: Cytotoxicity against human SR cells assessed as cell growth at 10 uM; conditions: read-out: Activity; in short: as §1
A498 [11] = test: Cytotoxicity against human A498 cells assessed as cell growth at 1 uM after 48 hrs by sulforhodamine B assay; conditions: A498, 48 h, read-out: Activity; in short: as §2
PC-3 [12] = test: Cytotoxicity against human PC3 cells assessed as cell growth at 1 uM after 48 hrs by sulforhodamine B assay; conditions: PC-3, 48 h, read-out: Activity
NCI-H226 [13] = test: Cytotoxicity against human NCI-H226 cells assessed as cell growth at 10 uM; conditions: read-out: Activity; in short: as §1
HCT-15 [14] = test: Cytotoxicity against human HCT15 cells assessed as cell growth at 10 uM after 48 hrs by sulforhodamine B assay; conditions: HCT-15, 48 h, read-out: Activity
SW-620 [15] = test: Cytotoxicity against human SW620 cells assessed as cell growth at 10 uM after 48 hrs by sulforhodamine B assay; conditions: SW-620, 48 h, read-out: Activity
MDA-MB-435 = test: Cytotoxicity against human MDA-MB-435 cells assessed as cell growth at 10 uM after 48 hrs by sulforhodamine B assay; conditions: MDA-MB-435, 48 h, read-out: Activity
IGROV-1 = test: Cytotoxicity against human IGROV1 cells assessed as cell growth at 10 uM after 48 hrs by sulforhodamine B assay; conditions: IGROV-1, 48 h, read-out: Activity
[16] = read-out: LC50 (the source's name)

Q: Which results are given for `COc1cc(C)cc(-c2c(-c3ccnc(-c4ccc(N(C)C)cc4)c3)cnn2CC#N)c1`?
A: growth at 0.1 µM (HCT-15 [1]): 14%; growth at 0.1 µM (SW-620 [2]): 12%; growth at 0.1 µM (NCI/ADR-RES): 2%; growth at 0.01 µM (K562 [3]): 34%; growth at 0.1 µM (TK-10): 44%; growth at 0.1 µM (UO-31): 45%; growth at 10 µM (UACC-257): 83.8%; growth at 10 µM (RXF 393): 23.3%; growth at 10 µM (PC-3 [4]): 27.6%; growth at 0.001 µM (HL-60(TB)): 82%; growth at 0.001 µM (K562 [5]): 104%; growth at 1 µM (SNB-75): 10%; inhibition of growth at 10 µM [6]: 88.4%; growth at 0.001 µM (NCI-H226 [7]): 95%; growth at 0.01 µM (SK-MEL-28): 20%; growth at 0.001 µM (HCT-116): 102%; growth at 0.001 µM (A498 [8]): 94%; GI50 [9]: 266 nM; TGI [9]: 1960 nM; CC50 [9, 16]: > 100 µM; GI50 (SF-295): 52.9 nM; TGI (SF-295): 315 nM; CC50 (SF-295; [16]): > 100 µM; GI50 (SF-539): 127 nM; CC50 (SF-539; [16]): > 100 µM; growth at 0.1 µM (K562 [10]): 7%; growth at 10 µM (SR): -6.91%; growth at 1 µM (A498 [11]): 17%; growth at 1 µM (PC-3 [12]): 13%; growth at 10 µM (NCI-H226 [13]): 39.8%; growth at 10 µM (HCT-15 [14]): 9%; growth at 10 µM (SW-620 [15]): 11%; growth at 10 µM (MDA-MB-435): -23%; growth at 10 µM (IGROV-1): -6%
